According to ChEMBL document CHEMBL4627411, “Novel Piperidinyl-Azetidines as Potent and Selective CCR4 Antagonists Elicit Antitumor Response as a Single Agent and in Combination with Checkpoint Inhibitors” (J Med Chem, 2020):
Calls of active or inactive are those of the source. The rule behind the calls is not given here.

Key:
Cytochrome P450 2C19 = Cytochrome P450 2C19 (Homo sapiens, UniProt P33261); assay: Inhibition of CYP2C19 in human liver microsomes using S-mephenytoin as substrate incubated for 20 mins in presence of NADPH by LC-MS/MS analysis; type: ADME
Cytochrome P450 2C19, sequence (P33261 whole entry): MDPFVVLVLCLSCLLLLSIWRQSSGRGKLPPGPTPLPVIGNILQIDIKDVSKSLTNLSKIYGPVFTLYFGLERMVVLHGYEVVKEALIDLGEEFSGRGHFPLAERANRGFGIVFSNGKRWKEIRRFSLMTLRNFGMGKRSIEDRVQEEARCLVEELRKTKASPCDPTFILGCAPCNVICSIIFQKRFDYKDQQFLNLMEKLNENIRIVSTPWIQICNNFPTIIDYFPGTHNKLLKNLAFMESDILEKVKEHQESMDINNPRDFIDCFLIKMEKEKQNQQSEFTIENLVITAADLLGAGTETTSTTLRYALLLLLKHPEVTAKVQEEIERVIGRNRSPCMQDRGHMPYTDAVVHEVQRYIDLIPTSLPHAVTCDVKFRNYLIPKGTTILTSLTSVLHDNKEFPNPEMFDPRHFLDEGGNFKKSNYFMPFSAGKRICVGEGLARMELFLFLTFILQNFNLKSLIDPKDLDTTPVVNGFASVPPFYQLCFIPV

Cytochrome P450 2D6 = Cytochrome P450 2D6 (Homo sapiens, UniProt P10635); assay: Inhibition of CYP2D6 in human liver microsomes using bufuralol hydrochloride salt as substrate incubated for 20 mins in presence of NADPH by LC-MS/MS analysis; type: ADME
Cytochrome P450 2D6, sequence (P10635 whole entry): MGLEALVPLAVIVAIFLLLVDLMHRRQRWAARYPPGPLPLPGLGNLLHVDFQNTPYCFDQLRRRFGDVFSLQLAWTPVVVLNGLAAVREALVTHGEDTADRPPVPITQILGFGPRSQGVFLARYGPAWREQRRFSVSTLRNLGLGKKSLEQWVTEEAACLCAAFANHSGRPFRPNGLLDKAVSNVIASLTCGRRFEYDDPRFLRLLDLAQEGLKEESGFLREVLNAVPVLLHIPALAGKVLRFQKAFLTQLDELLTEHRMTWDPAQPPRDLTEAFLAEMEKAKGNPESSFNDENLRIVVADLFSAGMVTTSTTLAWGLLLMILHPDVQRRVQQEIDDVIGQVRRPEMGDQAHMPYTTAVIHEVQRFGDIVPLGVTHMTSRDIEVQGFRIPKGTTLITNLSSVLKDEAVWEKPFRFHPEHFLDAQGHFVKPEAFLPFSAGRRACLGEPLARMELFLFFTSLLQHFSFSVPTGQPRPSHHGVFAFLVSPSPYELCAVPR

Cytochrome P450 3A4 = Cytochrome P450 3A4 (Homo sapiens, UniProt P08684); assay: Inhibition of CYP3A4 in human liver microsomes using midazolam hydrochloride as substrate incubated for 20 mins in presence of NADPH by LC-MS/MS analysis; type: ADME
Cytochrome P450 3A4, sequence (P08684 whole entry): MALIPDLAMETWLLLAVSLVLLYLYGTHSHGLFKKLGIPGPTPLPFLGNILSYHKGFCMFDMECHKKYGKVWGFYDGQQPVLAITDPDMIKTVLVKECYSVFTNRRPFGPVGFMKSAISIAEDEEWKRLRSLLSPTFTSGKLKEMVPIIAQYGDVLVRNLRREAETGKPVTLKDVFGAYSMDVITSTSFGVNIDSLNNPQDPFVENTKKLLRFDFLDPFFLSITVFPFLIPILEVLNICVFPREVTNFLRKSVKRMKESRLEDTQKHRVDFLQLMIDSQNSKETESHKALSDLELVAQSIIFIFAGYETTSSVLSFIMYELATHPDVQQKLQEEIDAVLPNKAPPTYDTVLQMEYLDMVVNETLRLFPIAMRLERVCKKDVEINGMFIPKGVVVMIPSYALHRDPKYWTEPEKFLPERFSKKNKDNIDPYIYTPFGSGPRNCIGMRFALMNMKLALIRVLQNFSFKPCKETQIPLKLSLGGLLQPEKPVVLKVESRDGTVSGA

CYP3A4 = CYP3A4 (Homo sapiens, UniProt P08684); assay: Ratio of IC50 for time-dependent inhibition of CYP3A4 in human liver microsomes using midazolam hydrochloride as substrate in presence of NADPH to IC50 for time-dependent inhibition of CYP3A4 in human liver microsomes using midazolam hydrochloride as substrate absence of NADPH; conditions: probe midazolam hydrochloride, read-out: Ratio IC50
CYP3A4, sequence (P08684 whole entry): as above

[1] = Volume of distribution at steady state in mouse at 0.5 mg/kg, iv; type: ADME, organism-based; conditions: in vivo, read-out: Vdss
[2] = AUC (0 to last) in mouse at 2 mg/kg, po; type: ADME, organism-based; parameters: dose 2 mg/kg, time 0 - last, route oral; conditions: in vivo
[3] = Oral bioavailability in mouse at 2 mg/kg; type: ADME, organism-based; conditions: in vivo
[4] = Clearance in cynomolgus monkey at 0.5 mg/kg, iv; type: ADME, organism-based, Macaca fascicularis; conditions: in vivo
[5] = Terminal half life in cynomolgus monkey at 0.5 mg/kg, iv; type: ADME, organism-based, Macaca fascicularis; conditions: in vivo, read-out: beta t1/2 (converted)
[6] = biological target: C-C chemokine receptor type 10 (Homo sapiens) (UniProt P46092); assay: Antagonist activity at human Gi/G0-coupled CCR10 receptor expressed in human U2OS cells assessed as inhibition of CCL27-induced beta arrestin2 recruitment at 500 nM preincubated for 30 mins followed by CCL27 stimulation and measured after 90 to 180 mins by pathhunter assay; type: cell-based
C-C chemokine receptor type 10 (Homo sapiens), sequence (P46092 whole entry): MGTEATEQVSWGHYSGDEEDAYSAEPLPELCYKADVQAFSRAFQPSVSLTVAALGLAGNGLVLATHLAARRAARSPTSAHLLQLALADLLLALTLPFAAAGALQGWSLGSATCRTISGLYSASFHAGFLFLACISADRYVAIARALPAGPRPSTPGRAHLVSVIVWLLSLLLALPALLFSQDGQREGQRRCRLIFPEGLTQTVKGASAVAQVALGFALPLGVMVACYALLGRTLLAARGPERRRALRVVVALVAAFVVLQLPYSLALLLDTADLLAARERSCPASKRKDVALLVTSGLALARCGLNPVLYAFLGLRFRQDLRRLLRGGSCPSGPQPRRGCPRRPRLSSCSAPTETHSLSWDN

[7] = biological target: C-C chemokine receptor type 1 (Homo sapiens) (UniProt P32246); assay: Antagonist activity at human Gi/G0-coupled CCR1 receptor assessed as inhibition of CCL3-induced beta arrestin2 recruitment at 500 nM preincubated for 30 mins followed by CCL3 stimulation and measured after 90 to 180 mins by pathhunter assay
C-C chemokine receptor type 1 (Homo sapiens), sequence (P32246 whole entry): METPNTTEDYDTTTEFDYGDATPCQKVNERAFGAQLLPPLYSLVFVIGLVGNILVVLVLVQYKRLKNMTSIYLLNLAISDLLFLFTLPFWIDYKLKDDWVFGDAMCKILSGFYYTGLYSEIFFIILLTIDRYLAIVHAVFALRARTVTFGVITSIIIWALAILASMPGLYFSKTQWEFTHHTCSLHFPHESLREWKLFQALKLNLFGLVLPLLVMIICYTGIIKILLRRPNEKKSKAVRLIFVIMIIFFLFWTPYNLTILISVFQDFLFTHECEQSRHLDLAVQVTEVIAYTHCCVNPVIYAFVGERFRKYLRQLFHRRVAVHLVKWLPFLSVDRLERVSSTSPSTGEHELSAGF

[8] = biological target: C-C chemokine receptor type 3 (Homo sapiens) (UniProt P51677); assay: Antagonist activity at human Gi/G0-coupled CCR3 receptor expressed in CHO-K1 cells assessed as inhibition of CCL13-induced beta arrestin2 recruitment at 500 nM preincubated for 30 mins followed by CCL13 stimulation and measured after 90 to 180 mins by pathhunter assay; type: cell-based
C-C chemokine receptor type 3 (Homo sapiens), sequence (P51677 whole entry): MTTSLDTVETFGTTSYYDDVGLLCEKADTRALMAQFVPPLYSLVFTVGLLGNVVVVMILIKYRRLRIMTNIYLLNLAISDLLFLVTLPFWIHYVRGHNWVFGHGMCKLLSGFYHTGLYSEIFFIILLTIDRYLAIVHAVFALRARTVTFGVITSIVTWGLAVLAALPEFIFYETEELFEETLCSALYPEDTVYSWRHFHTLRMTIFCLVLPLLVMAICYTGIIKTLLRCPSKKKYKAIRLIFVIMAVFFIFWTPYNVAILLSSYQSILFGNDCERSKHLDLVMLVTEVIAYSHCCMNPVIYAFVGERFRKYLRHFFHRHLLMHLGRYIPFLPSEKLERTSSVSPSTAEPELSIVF

[9] = biological target: C-C chemokine receptor type 4 (Homo sapiens) (UniProt P51679); assay: Antagonist activity at human Gi/G0-coupled CCR4 receptor expressed in CHO-K1 cells assessed as inhibition of CCL22-induced beta arrestin2 recruitment at 500 nM preincubated for 30 mins followed by CCL22 stimulation and measured after 90 to 180 mins by pathhunter assay; type: cell-based
C-C chemokine receptor type 4 (Homo sapiens), sequence (P51679 whole entry): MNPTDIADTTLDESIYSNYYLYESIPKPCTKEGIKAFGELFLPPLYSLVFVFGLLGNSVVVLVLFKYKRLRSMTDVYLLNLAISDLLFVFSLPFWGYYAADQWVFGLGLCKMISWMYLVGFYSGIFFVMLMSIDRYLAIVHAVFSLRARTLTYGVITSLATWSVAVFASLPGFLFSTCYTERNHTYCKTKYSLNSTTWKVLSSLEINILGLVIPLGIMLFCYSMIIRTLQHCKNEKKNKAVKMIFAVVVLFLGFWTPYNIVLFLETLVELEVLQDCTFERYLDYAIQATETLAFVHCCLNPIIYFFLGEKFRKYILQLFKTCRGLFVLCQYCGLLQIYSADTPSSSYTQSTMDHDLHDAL

[10] = biological target: C-C chemokine receptor type 5 (Homo sapiens) (UniProt P51681); assay: Antagonist activity at human Gi/G0-coupled CCR5 receptor expressed in CHOK1 cells assessed as inhibition of CCL3-induced beta arrestin2 recruitment at 500 nM preincubated for 30 mins followed by CCL3 stimulation and measured after 90 to 180 mins by pathhunter assay; type: cell-based; conditions: CHO-K1
C-C chemokine receptor type 5 (Homo sapiens), sequence (P51681 whole entry, looked up): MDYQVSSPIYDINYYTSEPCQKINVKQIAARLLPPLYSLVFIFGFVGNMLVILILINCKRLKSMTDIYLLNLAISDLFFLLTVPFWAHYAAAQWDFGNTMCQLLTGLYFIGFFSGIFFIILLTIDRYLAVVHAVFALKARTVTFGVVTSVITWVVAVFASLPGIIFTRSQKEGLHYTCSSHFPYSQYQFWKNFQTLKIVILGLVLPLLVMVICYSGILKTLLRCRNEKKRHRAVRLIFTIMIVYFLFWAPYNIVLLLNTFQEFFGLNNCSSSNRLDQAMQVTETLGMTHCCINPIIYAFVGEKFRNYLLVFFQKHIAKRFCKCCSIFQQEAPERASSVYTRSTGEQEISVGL

[11] = biological target: C-C chemokine receptor type 7 (Homo sapiens) (UniProt P32248); assay: Antagonist activity at human Gi/G0-coupled CCR7 receptor assessed as inhibition of CCL19-induced beta arrestin2 recruitment at 500 nM preincubated for 30 mins followed by CCL19 stimulation and measured after 90 to 180 mins by pathhunter assay
C-C chemokine receptor type 7 (Homo sapiens), sequence (P32248 whole entry): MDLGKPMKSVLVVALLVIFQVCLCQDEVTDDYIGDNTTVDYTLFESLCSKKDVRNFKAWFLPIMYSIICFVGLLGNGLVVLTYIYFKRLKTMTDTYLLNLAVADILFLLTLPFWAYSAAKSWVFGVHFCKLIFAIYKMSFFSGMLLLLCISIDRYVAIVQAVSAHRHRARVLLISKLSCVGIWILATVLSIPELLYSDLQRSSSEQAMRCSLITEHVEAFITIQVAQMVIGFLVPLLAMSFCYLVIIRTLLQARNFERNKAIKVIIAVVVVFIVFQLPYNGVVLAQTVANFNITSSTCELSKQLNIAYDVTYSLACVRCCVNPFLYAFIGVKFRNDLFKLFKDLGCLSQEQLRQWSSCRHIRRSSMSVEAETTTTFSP

[12] = biological target: C-C chemokine receptor type 8 (Homo sapiens) (UniProt P51685); assay: Antagonist activity at human CCR8 receptor assessed as inhibition of CCL1-induced beta arrestin2 recruitment at 500 nM preincubated for 30 mins followed by CCL1 stimulation and measured after 90 to 180 mins by pathhunter assay
C-C chemokine receptor type 8 (Homo sapiens), sequence (P51685 whole entry): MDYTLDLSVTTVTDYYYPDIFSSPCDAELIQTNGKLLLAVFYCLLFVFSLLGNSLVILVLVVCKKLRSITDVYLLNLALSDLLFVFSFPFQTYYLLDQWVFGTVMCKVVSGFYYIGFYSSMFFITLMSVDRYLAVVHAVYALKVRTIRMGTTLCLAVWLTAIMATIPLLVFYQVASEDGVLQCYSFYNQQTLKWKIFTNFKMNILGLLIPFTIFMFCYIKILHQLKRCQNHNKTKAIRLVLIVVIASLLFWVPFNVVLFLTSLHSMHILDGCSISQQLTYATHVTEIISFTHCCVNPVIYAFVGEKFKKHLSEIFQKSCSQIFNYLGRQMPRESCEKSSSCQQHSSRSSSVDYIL

[13] = biological target: CX3C chemokine receptor 1 (Homo sapiens) (UniProt P49238); assay: Antagonist activity at human Gi/G0-coupled CX3CR1 expressed in CHOK1 cells assessed as inhibition of CX3CL1-induced beta arrestin2 recruitment at 500 nM preincubated for 30 mins followed by CX3CL1 stimulation and measured after 90 to 180 mins by pathhunter assay; type: cell-based; conditions: CHO-K1
CX3C chemokine receptor 1 (Homo sapiens), sequence (P49238 whole entry): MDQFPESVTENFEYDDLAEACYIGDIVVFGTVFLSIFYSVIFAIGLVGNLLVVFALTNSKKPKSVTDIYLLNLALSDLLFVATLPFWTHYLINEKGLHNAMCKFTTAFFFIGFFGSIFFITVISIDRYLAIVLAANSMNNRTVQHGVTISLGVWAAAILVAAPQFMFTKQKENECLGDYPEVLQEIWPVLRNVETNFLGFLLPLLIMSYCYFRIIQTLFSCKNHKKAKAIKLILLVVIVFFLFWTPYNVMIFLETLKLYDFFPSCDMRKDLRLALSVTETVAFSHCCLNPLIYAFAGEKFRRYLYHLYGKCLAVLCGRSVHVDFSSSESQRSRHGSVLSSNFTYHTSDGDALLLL

[14] = biological target: C-X-C chemokine receptor type 1 (Homo sapiens) (UniProt P25024); assay: Antagonist activity at human Gi/G0-coupled CXCR1 expressed in CHOK1 cells assessed as inhibition of CXCL8-induced beta arrestin2 recruitment at 500 nM preincubated for 30 mins followed by CXCL8 stimulation and measured after 90 to 180 mins by pathhunter assay; type: cell-based; conditions: CHO-K1
C-X-C chemokine receptor type 1 (Homo sapiens), sequence (P25024 whole entry): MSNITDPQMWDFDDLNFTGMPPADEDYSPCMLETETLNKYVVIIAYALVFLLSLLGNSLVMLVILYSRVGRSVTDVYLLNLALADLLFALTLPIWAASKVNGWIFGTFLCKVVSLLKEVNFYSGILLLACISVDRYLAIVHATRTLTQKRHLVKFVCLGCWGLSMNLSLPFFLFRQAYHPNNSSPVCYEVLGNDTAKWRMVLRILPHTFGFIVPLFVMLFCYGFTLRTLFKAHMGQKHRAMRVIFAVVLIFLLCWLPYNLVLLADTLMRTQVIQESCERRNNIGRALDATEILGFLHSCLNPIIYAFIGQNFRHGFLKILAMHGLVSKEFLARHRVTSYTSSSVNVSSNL

Panc02 [15] = assay: Antitumor activity against mouse Panc02 cells allografted in C57BL/6 mouse assessed as reduction in tumor growth at 50 mg/kg, po qd for 38 days; type: functional, organism-based
Summary of the method: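 Pan02-OVA syngeneic tumor model. Compound given 50 mg/kg PO QD on a therapeutic schedule, alone or combined with anti-CTLA-4 antibody; tumor growth tracked. Groups compared by two-tailed t-test.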

Panc02 [16] = assay: Antitumor activity against mouse Panc02 cells implanted in po dosed C57BL/6 mouse assessed as inhibition of GFP-positive Treg cell migration in to tumor micro environment administered 30 mins prior to Treg cell population addition followed by daily compound dosing for 5 days and measured on day 6 by flow cytometry analysis; type: functional, organism-based
Summary of the method: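 Pan02 pancreatic ductal adenocarcinoma mice. Oral compound at several doses; adoptively transferred GFP+ iTreg counted in the tumor, with spleen, skin and lung also examined.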

Compound: C[C@H](c1ccc(Cl)cc1Cl)n1nc(C#N)c2ncc(N3CC([C@H]4CCCN(CCO)C4)C3)nc21
- IC50 (Cytochrome P450 2C19): > 40 µM
- IC50 (Cytochrome P450 2D6): > 40 µM
- IC50 (Cytochrome P450 3A4): > 40 µM
- IC50 shift (CYP3A4): 1.2
- Vd [1]: 5.2 L/kg
- AUC(0-t) [2]: 751 ng·h/mL
- bioavailability [3]: 29%
- clearance [4]: 3.7 mL/min/kg
- half-life [5]: 10.7 h
- Activity [6]: inactive
- Activity [7]: inactive
- Activity [8]: inactive
- Activity [9]: Active
- Activity [10]: inactive
- Activity [11]: inactive
- Activity [12]: inactive
- Activity [13]: inactive
- Activity [14]: inactive
- Activity (Panc02 [15]): Active
- Activity (Panc02 [16]): Dose-dependent effect
